Results reported in ChEMBL document CHEMBL1921714, “Discovery of aminobenzyloxyarylamides as κ opioid receptor selective antagonists: application to preclinical development of a κ opioid receptor antagonist receptor occupancy tracer” (J Med Chem, 2011).
The source made the active and inactive calls. No cut-off for these calls is given here.

Key:
[1] = target: T1, Delta-type opioid receptor (Homo sapiens, UniProt P41143); assay: Antagonist activity at human opioid delta receptor expressed in HEK293 cells assessed as inhibition of DPDPE-induced [35S]GTP-gamma-S binding after 4 hrs by scintillation counting; assay type: functional, cell-based
CHO [2] = assay: Selectivity ratio of Kb for human opioid mu receptor expressed in CHO cells to Kb for human opioid kappa receptor expressed in CHO cells; assay type: cell-based
Outline: (§1)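 Kb ratios from antagonist [35S]GTP-γ-S SPA on CHO (κ, μ) or HEK293 (δ) membranes. Agonists at about 80% maximal: U69,593 300 nM (κ), DAMGO 1 μM (μ), DPDPE 30 nM (δ). 11-point curves, top 1 or 10 μM. Nonspecific binding: NorBNI, naltrexone or naltriben, each 10 μM. Kb = IC50/(1+D/EC50); geometric means with SEM.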

[3] = target: T2, Kappa-type opioid receptor (Homo sapiens, UniProt P41145); assay: Displacement of [3H]diprenorphine from human opioid kappa receptor expressed in CHO cells after 120 mins by scintillation counting; assay type: cell-based
Outline: (§2)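 11-point curves, 0.01 nM–1 μM final. 120 min at 22 °C, then filtration and scintillation counting. Nonspecific binding set by 10 μM naltrexone. Four-parameter IC50; Ki by Cheng–Prusoff.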

Mu-type opioid receptor [4] = target: T3, Mu-type opioid receptor (Homo sapiens, UniProt P35372); assay: Displacement of [3H]diprenorphine from human opioid mu receptor expressed in CHO cells after 120 mins by scintillation counting; assay type: cell-based; outline: as §2
[5] = target: T1, Delta-type opioid receptor; assay: Displacement of [3H]diprenorphine from human opioid delta receptor expressed in HEK293 cells after 120 mins by scintillation counting; assay type: cell-based; outline: as §2
CHO [6] = assay: Selectivity ratio of Ki for human opioid mu receptor expressed in CHO cells to Ki for human opioid kappa receptor expressed in CHO cells; assay type: cell-based
HEK293 [7] = assay: Selectivity ratio of Ki for human opioid delta receptor expressed in HEK293 cells to Ki for human opioid kappa receptor expressed in CHO cells; assay type: cell-based
[8] = target: T2, Kappa-type opioid receptor; assay: Antagonist activity at human opioid kappa receptor expressed in CHO cells assessed as inhibition of U69593-induced [35S]GTP-gamma-S binding after 4 hrs by scintillation counting; assay type: functional, cell-based
Mu-type opioid receptor [9] = target: T3, Mu-type opioid receptor; assay: Antagonist activity at human opioid mu receptor expressed in CHO cells assessed as inhibition of DAMGO-induced [35S]GTP-gamma-S binding after 4 hrs by scintillation counting; assay type: functional, cell-based
HEK293 [10] = assay: Selectivity ratio of Kb for human opioid delta receptor expressed in HEK293 cells to Kb for human opioid kappa receptor expressed in CHO cells; assay type: cell-based; outline: as §1
[11] = target: T2, Kappa-type opioid receptor; assay: Agonist activity at human opioid kappa receptor expressed in CHO cells assessed as stimulation of [35S]-GTPgammaS binding at 10 uM; assay type: functional, cell-based
Outline: (§3)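 Agonist mode: membranes from CHO (κ, μ) or HEK293 (δ) cells expressing cloned human receptors, no agonist added, tested at up to 10 μM. [35S]GTP-γ-S (0.5 nM final) binding in HEPES pH 7.4, MgCl2, NaCl, EDTA, DTT, 200 μM GDP. Read by WGA SPA beads after 2 h (δ) or 4 h (κ, μ) at room temperature, then 4 °C overnight.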

Mu-type opioid receptor [12] = target: T3, Mu-type opioid receptor; assay: Agonist activity at human opioid mu receptor expressed in CHO cells assessed as stimulation of [35S]-GTPgammaS binding at 10 uM; assay type: functional, cell-based; outline: as §3
[13] = target: T1, Delta-type opioid receptor; assay: Agonist activity at human opioid delta receptor expressed in HEK293 cells assessed as stimulation of [35S]-GTPgammaS binding at 10 uM; assay type: functional, cell-based; outline: as §3
Striatum [14] = assay: Drug uptake in rat striatum at 3 ug/kg, iv measured after 40 mins by LC/MS-MS analysis; assay type: ADME, organism-based; conditions: in vivo, 0.003 mg/kg
Outline: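 Groups of four rats received a single iv tracer dose and were killed 20 or 40 min later. Striatum was weighed, homogenized in 4 volumes acetonitrile/0.1% formic acid and centrifuged. The supernatant was diluted and analysed by LC/MS/MS against standards spiked into naive rat brain. %SUV = tissue amount/injected dose × 100.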

Nucleic Acid = assay: Ratio of drug uptake in striatum to cerebellum in rat at 3 ug/kg, iv measured after 40 mins by LC/MS/MS analysis; assay type: ADME, organism-based; conditions: in vivo, 0.003 mg/kg
Outline: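 Groups of four rats were given iv tracer and killed 20 or 40 min after dosing. Striatum (total binding) and cerebellum (nonspecific, null region) were extracted in acetonitrile/0.1% formic acid and quantified by LC/MS/MS. Binding potential was calculated as (striatum/cerebellum concentration) − 1.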

Striatum [15] = assay: Drug uptake in rat striatum at 3 ug/kg, iv pretreated 1 hr with 3-Fluoro-4-[4-[[ (2S)-2-(3-fluorophenyl)pyrrolidin-1-yl]methyl]- phenoxy]benzamide measured after 40 mins by LC/MS-MS analysis; assay type: ADME, organism-based; conditions: in vivo, 0.003 mg/kg
Outline: (§4)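 Rats were pretreated 1 h with the κ antagonist at a range of doses, then given tracer at 3 ug/kg iv. Brains were taken 40 min after tracer. Striatum and cerebellum were extracted in acetonitrile/0.1% formic acid and tracer levels quantified by LC/MS/MS.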

Cerebellum = assay: Drug uptake in rat cerebellum at 3 ug/kg, iv pretreated 1 hr with 3-Fluoro-4-[4-[[ (2S)-2-(3-fluorophenyl)pyrrolidin-1-yl]methyl]- phenoxy]benzamide measured after 40 mins by LC/MS-MS analysis; assay type: ADME, organism-based; conditions: in vivo, 0.003 mg/kg; outline: as §4

T2 sequence (P41145 whole entry): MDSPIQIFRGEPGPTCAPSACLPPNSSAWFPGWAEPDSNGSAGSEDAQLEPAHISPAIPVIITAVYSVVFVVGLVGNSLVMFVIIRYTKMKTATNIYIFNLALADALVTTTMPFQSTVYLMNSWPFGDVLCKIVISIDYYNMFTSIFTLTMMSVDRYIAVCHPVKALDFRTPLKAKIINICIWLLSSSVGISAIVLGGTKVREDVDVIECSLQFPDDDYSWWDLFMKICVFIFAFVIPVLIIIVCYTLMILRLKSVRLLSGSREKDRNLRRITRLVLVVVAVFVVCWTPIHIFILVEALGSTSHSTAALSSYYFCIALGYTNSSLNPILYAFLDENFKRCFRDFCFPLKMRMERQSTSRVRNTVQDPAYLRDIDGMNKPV
T3 sequence (P35372 whole entry): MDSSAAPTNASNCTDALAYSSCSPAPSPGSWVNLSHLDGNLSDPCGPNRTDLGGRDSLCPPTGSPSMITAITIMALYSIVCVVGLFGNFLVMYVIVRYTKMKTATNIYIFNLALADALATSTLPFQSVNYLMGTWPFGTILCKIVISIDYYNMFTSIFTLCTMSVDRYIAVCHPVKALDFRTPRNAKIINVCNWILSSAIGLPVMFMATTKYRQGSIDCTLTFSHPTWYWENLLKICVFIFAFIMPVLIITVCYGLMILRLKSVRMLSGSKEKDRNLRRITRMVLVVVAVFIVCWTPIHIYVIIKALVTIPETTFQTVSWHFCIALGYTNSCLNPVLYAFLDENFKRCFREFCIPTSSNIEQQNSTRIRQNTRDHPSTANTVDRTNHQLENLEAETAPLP
T1 sequence (P41143 whole entry): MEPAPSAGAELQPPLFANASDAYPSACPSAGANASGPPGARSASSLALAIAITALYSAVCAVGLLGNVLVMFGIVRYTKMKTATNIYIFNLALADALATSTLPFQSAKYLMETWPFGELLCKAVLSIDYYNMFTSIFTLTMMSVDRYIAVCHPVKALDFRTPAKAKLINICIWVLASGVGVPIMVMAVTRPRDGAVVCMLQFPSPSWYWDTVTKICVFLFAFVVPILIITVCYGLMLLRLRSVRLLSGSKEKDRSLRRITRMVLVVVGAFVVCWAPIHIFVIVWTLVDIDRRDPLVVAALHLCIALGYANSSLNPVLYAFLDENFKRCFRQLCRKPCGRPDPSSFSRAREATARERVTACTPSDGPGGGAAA

SMILES: NC(=O)c1ccc(Oc2ccc(CN3CCC[C@H]3c3cccnc3)cc2)c(Cl)c1
- Kb [1]: 83.3 nM
- Ratio (CHO [2]): 11
- Ki [3]: 0.722 nM
- Ki (Mu-type opioid receptor [4]): 25.8 nM
- Ki [5]: 153 nM
- Ratio Ki (CHO [6]): 36
- Ratio Ki (HEK293 [7]): 212
- Kb [8]: 0.632 nM
- Kb (Mu-type opioid receptor [9]): 6.8 nM
- Ratio (HEK293 [10]): 132
- Activity [11]: inactive
- Activity (Mu-type opioid receptor [12]): inactive
- Activity [13]: inactive
- SUV (Striatum [14]): 67%
- Ratio (Nucleic Acid): 1.2
- Drug uptake (Striatum [15]): Active
- Drug uptake (Cerebellum): Not Active
